Screening data from PubChem.
PLCg1 inh: PLC-gamma1 enzyme inhibitors, primary screen, biochemical, fluorescence, purified enzyme; inhibition, % at 12.2 µM; fluorogenic substrate; 1-phosphatidylinositol 4,5-bisphosphate phosphodiesterase gamma-1 (Homo sapiens), P19174; actives 0.84% (n = 370,000); in the data active = inhibition above about 9.5%
HGIII-sPLA2 inh: human group III sPLA2 inhibitors, primary screen, biochemical, QFRET, BODIPY PC-A2 liposome substrate. Group 3 secretory phospholipase A2 (Homo sapiens), Q9NZ20. AID 743126, 2013. inhibition, % at 12.2 µM. QFRET BODIPY PC-A2 liposome hydrolysis, fluorescence. actives 0.56% (n = 370,000);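 active = inhibition above mean plus 3 SD of compounds lying within the high and low control bounds, cut at about 19% in these data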
proCasp7 act: procaspase-7 activators, primary screen, counter-screen for procaspase-3 activator project, biochemical, absorbance, HTS, human | recombinant procaspase-7, Ac-DEVD-pNA absorbance 405 nm; D23A/D198A/D206A triple mutant, cannot self-cleave; scale: DMSO 0, 5 µM enzyme 100 | activation, % at 8.5 µM | actives 0.093% (n = 330,000) | Caspase-7 (Homo sapiens), P55210;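 active = percent activation above the screen-wide mean plus 3 SD, cut at about 25% in these data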
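System: Procaspase-7 triple mutant (PC-7 D3A); measure: % activation from two-timepoint absorbance difference, scaled to controls; times: 1 h compound preincubation, 2 h substrate cleavage, 25 °C; also added: Ac-DEVD-pNA substrate, 400 µM as added; measured by: Epi-absorbance of released pNA at 405 nm, two timepoints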
PLCb3 inh: human PLC-beta3 inhibitors, primary screen, biochemical, fluorescence; Purified PLC-beta3, fluorogenic substrate; inhibition, % at 12.2 µM; actives 0.18% (n = 370,000); AID 720704, 2013; in the data active = inhibition above about 11%
procasp3 activ: activators of human procaspase-3 D3A mutant, primary screen, biochemical, absorbance, PC-3 D3A mutant, single concentration. Caspase-3 (Homo sapiens), P42574. recombinant procaspase-3 D3A, Ac-DEVD-pNA absorbance 405 nm. activation, % at 8.5 µM. actives 0.11% (n = 330,000);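 active = activation above the mean of all tested compounds plus 3 SD, cut at about 21% in these data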
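Evaluation: percent activation relative to control range; Material: Procaspase-3 D3A mutant, all three cleavage aspartates alanine; Compound: single dose, 8.5 µM nominal compound, 0.8% DMSO; Replication: one well per compound; Signal: absorbance at 405 nm, 0 and 120 min; Schedule: 1 h preincubation plus 2 h reaction at 25 °C.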
procasp7 triplic: procaspase-7 activators, counter-screen for procaspase-3 activator project, biochemical, absorbance, triplicate, human. shares compounds with procasp3 activ. recombinant procaspase-7, Ac-DEVD-pNA absorbance; asp23/198/206-to-Ala mutant, cannot self-cleave. activation, % at 8.5 µM. 210 tested, under 10 active;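 active = mean activation above a set limit taken from an earlier procaspase-7 screen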
proCasp3 confirm: activators of human procaspase-3 D3A mutant, confirmation, biochemical, absorbance, PC-3 D3A mutant, triplicate. shares compounds with procasp3 activ. actives 10% (n = 210). recombinant PC-3 D3A, Ac-DEVD-pNA absorbance 405 nm; 100% is higher-enzyme control. activation, % at 8.5 µM. AID 488954, 2010;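 active = mean activation above a set limit carried over from the earlier primary screen, cut at about 22% in these data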
A number is an active result; – = inactive; · = no result shown. A selection: hits, their analogues and other compounds. The true share with any hit is near 1.6%.

SMILES	PLCg1 inh	HGIII-sPLA2 inh	proCasp7 act	PLCb3 inh	procasp3 activ	procasp7 triplic	proCasp3 confirm
Cc1ccc(OCC(=O)NC2CCS(=O)(=O)C2)c([N+](=O)[O-])n1 (stereo unspecified)	–	–	–	–	21	–	–
NS(=O)(=O)c1ccc(N/N=C/c2ccccc2C(=O)O)c([N+](=O)[O-])c1	–	–	–	–	–	·	·
CCOc1ccccc1NC(=O)COc1coc(CN2CCc3ccccc3C2)cc1=O	–	–	–	–	22	–	–
CCn1c2ccccc2c2cc(NC(=O)CSc3nnc(-c4ccccc4)o3)ccc21	–	–	–	–	–	·	·
CN(CC(=O)Nc1ccc(Cl)c(C(F)(F)F)c1)S(=O)(=O)c1cnc[nH]1	–	–	·	–	·	·	·
C#CCN(C[C@@H]1[C@@H](OC(=O)NCc2ccc(OC)c(OC)c2)[C@@H](OC(=O)NCc2ccc(OC)c(OC)c2)CN(C(=O)OC(C)C)N1C(=O)OC(C)C)S(=O)(=O)c1ccc(C)cc1	–	–	·	–	·	·	·
CC(=O)Nc1ccc(SCCN2CC[C@@H](C(C)(C)C)CCC2=O)cc1	–	–	–	–	–	·	·
Cc1cc(=O)oc2cc(O)ccc12	–	–	–	–	24	–	–
CC1(C)Cc2c(c(N3CCCC3)nc3sc(C(=O)Nc4ccccc4)c(N)c23)CO1	–	–	–	–	23	39	68
CC(C)(C)OC(=O)N[C@H](C(=O)OC(C)(C)C)c1ccc(C(F)(F)F)cc1	–	–	–	–	–	·	·
CCN1CCN(c2ncnc3c2sc(=S)n3-c2ccccc2)CC1	–	–	–	–	23	–	–
CC(C)(C)OC(=O)N(CCc1ccccc1)Cc1ccc(OCc2cccc(NC(=O)C3CC3)c2)cc1	–	–	·	–	·	·	·
COc1ccccc1OCCCCNC(C)(C)C	–	–	–	–	26	–	–
CCS(=O)(=O)N1Cc2cc(C(=O)NCC3CC3)nc(-c3cccc(-c4cccnc4)c3)c2[C@@H]1CCO	–	–	·	–	·	·	·
COc1ccc(C2CC(c3cccc(F)c3)=NN2c2ccc(S(N)(=O)=O)cc2)cc1 (stereo unspecified)	–	–	–	–	37	–	–
COc1ccc(CNC(=O)[C@@H](Cc2ccccc2)NC(=O)CC[C@H]2O[C@@H](n3ccc(=O)[nH]c3=O)[C@H](O)[C@@H]2O)cc1	–	–	·	–	·	·	·
O=C(CCNS(=O)(=O)c1cccc2nsnc12)N1CC(=O)N(CCc2ccccc2)C(=O)C1	–	–	–	–	24	–	–
COc1ccccc1CCNC(=O)c1cc(-c2ccccn2)nc2ccc(Br)cc12	·	·	–	·	–	·	·
N#Cc1ccc(/C=C\c2nccc3c2[nH]c2ccccc23)cc1	–	–	–	–	48	–	–
Cc1cccc(C2=NN(c3ccccc3)[C@H](CO)[C@H]2c2ccc(F)cc2)c1	–	–	–	–	25	–	–
CCCc1ccc(OCc2ccc(C(=O)N3CCSCC3)o2)cc1	–	–	–	–	22	–	–
CCN(CC)c1ccc(/C=N/NC(=O)c2cccc(S(=O)(=O)Nc3ccccc3OC)c2)c(O)c1	–	–	–	–	39	–	–
Cc1ccc(C2(C)NC(=O)N(CC(=O)Nc3ccccc3N3CCCC3)C2=O)cc1 (stereo unspecified)	·	·	–	·	–	·	·
CC(C)COc1ccc(C(=O)Nc2ccc(NC(=O)c3ccco3)c(Cl)c2)cc1	–	–	–	–	–	·	·
COCCN(C(=O)CSCC(=O)Nc1ccc(C)cc1)c1c(N)n(CC(C)C)c(=O)[nH]c1=O	–	–	–	–	61	–	–
SMILES	PLCg1 inh	HGIII-sPLA2 inh	proCasp7 act	PLCb3 inh	procasp3 activ	procasp7 triplic	proCasp3 confirm
O=C(Nc1nccs1)C1(C(=O)C2CC2)CC(c2ccccn2)=NO1 (stereo unspecified)	–	–	·	–	·	·	·
O=C(N/N=C/c1ccc2c(c1)OCO2)c1ccc2c(c1)OCCO2	–	–	–	–	–	·	·
C[C@]12CC[C@H](OC(=O)CCC(=O)O)CC1=CCC1C2CC[C@@]2(C)C1CC[C@@H]2N (stereo partly specified)	–	–	–	–	–	·	·
CCOc1ccccc1N1CC(C(=O)NC2CCCCCC2)CC1=O (stereo unspecified)	–	–	–	–	–	·	·
CC(=O)c1ccc2c(c1)N(Cc1ccccc1)C(=O)C(C)S2 (stereo unspecified)	–	–	·	–	·	·	·
O=C(NCc1cccnc1)c1csc([C@@H]2C[C@H](O)[C@@H](CO)O2)n1	–	–	·	–	·	·	·
CNC(=O)C(=O)Nc1ccc(C)cc1C	–	–	–	–	–	·	·
CCN1C(=O)c2cccc3c(S(=O)(=O)N(C(C)=O)c4ccc(OC(C)=O)cc4)ccc1c23	–	–	–	–	24	–	–
COc1cc(C(=O)C(=O)N2CCC(Cc3ccccc3)CC2)cc2ccccc12	–	–	·	–	·	·	·
CNc1nc2c(c(=O)[nH]c(=O)n2C)n1CCCc1ccccc1	–	–	–	–	–	·	·
O=C(COC(=O)c1cccc(S(=O)(=O)N2CCCCCC2)c1)Nc1ccccc1C(F)(F)F	–	–	–	–	–	·	·
Cc1ccc(OCc2cc(C(=O)N(C)Cc3cnn(-c4ccccc4C)c3)no2)cn1	–	–	–	–	23	–	–
COc1ccc2oc(C(=O)OCC(=O)Nc3cc(S(=O)(=O)N4CCOCC4)ccc3OC)c(C)c2c1	–	–	–	–	22	–	–
CCCCn1nc(C(=O)N(C)C2CCCCC2)c2ccccc2c1=O	–	–	–	–	22	–	–
Cc1ccc(S(=O)(=O)N(CC(=O)N2CCC(C)CC2)c2ccccc2)cc1	–	–	–	–	23	–	–
C=CCN(c1ccccc1OC)S(=O)(=O)c1cccc(C(=O)OCC(=O)c2c[nH]c3ccccc23)c1	–	–	–	–	22	–	–
COC(=O)Cn1c(=NC(=O)c2cc(-c3cccs3)nc3ccccc23)sc2cc(S(N)(=O)=O)ccc21	–	–	–	–	78	–	–
COc1cccc(-n2c(SCC(=O)Nc3ccc4c(c3)CCC4)nc3ccccc3c2=O)c1	–	–	–	–	–	·	·
Cc1ccc(NC(=O)CSc2nnc(-c3cccnc3)o2)c(C)c1	–	–	–	–	23	–	–
CCCCOn1c(C)c(C(=O)OCC)c2c3nonc3ccc21	–	–	–	–	24	–	25
